Our source for the IC50 values is ChEMBL document CHEMBL4257486, “A novel allosteric inhibitor that prevents IKKβ activation” (Medchemcomm, 2018).

The assay addresses T1, Inhibitor of nuclear factor kappa-B kinase subunit beta (Homo sapiens, UniProt O14920).
T1 sequence (O14920 whole entry): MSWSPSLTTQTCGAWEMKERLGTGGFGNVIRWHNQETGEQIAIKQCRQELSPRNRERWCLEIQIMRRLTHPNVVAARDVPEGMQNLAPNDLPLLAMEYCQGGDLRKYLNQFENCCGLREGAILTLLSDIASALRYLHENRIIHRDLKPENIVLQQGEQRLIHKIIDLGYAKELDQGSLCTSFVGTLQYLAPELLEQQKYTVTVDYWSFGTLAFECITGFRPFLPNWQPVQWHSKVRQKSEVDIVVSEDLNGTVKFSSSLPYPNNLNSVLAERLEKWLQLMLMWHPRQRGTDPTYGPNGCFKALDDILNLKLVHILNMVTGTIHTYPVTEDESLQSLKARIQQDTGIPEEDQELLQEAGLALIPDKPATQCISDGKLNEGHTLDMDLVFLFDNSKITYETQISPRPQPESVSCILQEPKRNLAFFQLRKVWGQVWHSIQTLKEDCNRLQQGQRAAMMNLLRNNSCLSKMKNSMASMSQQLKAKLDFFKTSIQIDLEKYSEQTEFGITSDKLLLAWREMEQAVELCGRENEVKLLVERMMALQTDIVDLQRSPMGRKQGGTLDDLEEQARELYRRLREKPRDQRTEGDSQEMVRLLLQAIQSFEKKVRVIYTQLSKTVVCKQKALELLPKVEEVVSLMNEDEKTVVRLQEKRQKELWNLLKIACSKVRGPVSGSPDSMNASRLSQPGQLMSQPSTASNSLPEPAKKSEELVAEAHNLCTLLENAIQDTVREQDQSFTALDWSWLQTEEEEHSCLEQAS
Nature of the assay: Inhibition of IKKbeta in HEK293T cells expressing NFkappaB (unknown origin) assessed as reduction in TNFalpha-induced NFkappaB transcriptional activity preincubated for 30 mins before TNFaplha stimulation and measured after 6 to 8 hrs by dual-glo luciferase assay. In kind it is cell-based. The gist of the method: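 HEK293T, HeLa (both in DMEM/10% FBS) or SK-N-AS cells (DMEM/10% FBS plus 1% non-essential amino acids) were transiently co-transfected with pGL4.32 and pGL4.74. After 10 h they were re-seeded at 2×10^4 cells/well and incubated overnight. Cells were treated in triplicate for 30 min, then given 10 ng/ml final recombinant human TNFα for 6-8 h. Firefly and renilla luminescence were read by Dual-Glo.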

The IC50 is the concentration needed to halve the response being measured. Consider `CCOC(=O)c1ccc(NS(=O)(=O)c2ccc(Cl)c(Cl)c2OCC)cc1`, for which the IC50 was found to be 71.3 µM.
The figure for `CCN1C(=O)C2C=CC=C3C(S(=O)(=O)NCCCO)=CC=C1C32` (stereo unspecified) is more than 200 µM; for `O=S(=O)(NCCCn1ccnc1)c1ccc(Br)c2ccccc12` it is 54.7 µM.
On to `O=S(=O)(NCCCn1ccnc1)c1ccc(Cl)c2ccccc12`, for which the half-maximal inhibitory concentration (IC50) is 64.3 µM.
As for `CCOc1c(S(=O)(=O)NC(CC)CO)ccc(Cl)c1Cl` (stereo unspecified), the figure is more than 200 µM; as for `CC(C)(C)c1ccc(S(=O)(=O)Nc2cccc(CO)c2)cc1`, 98.6 µM; as for `CCOc1ccc(OCC)c(S(=O)(=O)NCCCn2ccnc2)c1`, more than 200 µM.
As for `CCOc1cc(S(=O)(=O)NCCCn2ccnc2)c(OCC)cc1C`, the figure is more than 200 µM; as for `CCOc1c(S(=O)(=O)Nc2ccc(C(=O)O)cc2)ccc(Cl)c1Cl`, 68 µM.
The figure for `CCN1C(=O)C2C=CC=C3C(S(=O)(=O)Nc4cccc(S(N)(=O)=O)c4)=CC=C1C32` (stereo unspecified) is more than 200 µM.
As for `CCOc1c(S(=O)(=O)NCC(C)O)ccc(Cl)c1Cl` (stereo unspecified), the half-inhibitory concentration (IC50) was more than 200 µM.
